Experiments:
[1] = test system: P388; test: Percent increase in life span of dying mice tested in vivo at 23.5 mg/kg against ip implanted P388 Leukemia in mice; assay type: functional; details: Mus musculus, route intraperitoneal
Outline: (§1)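 Portage-CD2F1 female mice inoculated ip with ascitic fluid carrying ca. 5.2×10^6 P388 leukemia cells. Drug given ip daily on days 1-5, starting 24 h after inoculation, dosed by average body weight. %ILS is from the median day of death of dying mice versus controls.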

[2] = Concentration required to inhibit tumor growth in PSN-1, human pancreatic carcinoma cell line; assay type: functional
Outline: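 PSN-1 pancreatic carcinoma cells exposed to compound dissolved in RPMI-1640 plus HEPES at its maximum soluble concentration for 72 h. Read-out by sulforhodamine B colorimetric assay.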

[3] = Percent increase in life span of dying mice tested in vivo at 94 mg/kg against ip implanted LOX amelanotic melanoma in mice (60-day survivors); assay type: functional; details: Mus musculus, 1440 h, route intraperitoneal
Outline: (§2)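 Nude CD2F1 female mice were implanted ip with ascitic fluid containing ca. 1.7×10^6 LOX amelanotic melanoma cells. Drug was given ip on days 1, 5 and 9, starting 24 h after implantation, and dosed by exact body weight. Solutions or suspensions were made fresh daily in saline plus Tween 80. %ILS was calculated from the median day of death of dying mice versus controls, excluding 60-day survivors.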

[4] = test system: A549; test: Concentration required to inhibit tumor growth in A549, human lung carcinoma (NSCLC) cell line; assay type: functional, cell-based
Outline: (§3)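 Cells grown in RPMI 1640 with 5% fetal calf serum, 5% NuSerum IV and 20 mM HEPES, seeded and allowed to adhere overnight. Compound dissolved in RPMI-1640 plus HEPES and tested over a 5 log range (10 concentrations) for 72 h. Read-out by sulforhodamine B assay. Median-effect dose derived by nonlinear regression of the concentration-effect curve.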

[5] = test system: P388; test: Percent increase in life span of dying mice tested in vivo at 11.8 mg/kg against ip implanted P388 Leukemia in mice; assay type: functional; details: Mus musculus, route intraperitoneal; outline: as §1
[6] = Change in tumor cell population in ip implanted LOX amelanotic melanoma in mice after administration of compound at 47 mg/kg; assay type: functional, Mus musculus; details: route intraperitoneal
Outline: (§4)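 Female CD2F1 mice were implanted ip with ascitic fluid holding ca. 1.7×10^6 LOX cells. Dosing was ip on days 1, 5 and 9, starting 24 h after implantation, by exact body weight, as a solution or suspension in saline plus Tween 80, freshly prepared daily. KE is the net log change in viable tumor cells from start to end of treatment. Bracketed KE assumes Poisson survival, with 60-day survivors tumor-free.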

[7] = Concentration required to inhibit tumor growth in […], human breast adenocarcinoma cell line; assay type: functional; outline: as §3
[8] = test system: P388; test: Change in tumor cell population in ip implanted P388 Leukemia in mice after administration of compound at 11.8 mg/kg; assay type: functional, Mus musculus; details: route intraperitoneal
Outline: (§5)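 Female Portage-CD2F1 mice were inoculated ip with ascitic fluid holding ca. 5.2×10^6 P388 cells. Dosing was ip on days 1-5, starting 24 h after inoculation, by average body weight, as a solution or suspension in saline plus Tween 80. KE is the net log change in viable tumor cell population from start to end of the treatment period.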

[9] = test system: P388; test: Change in tumor cell population in ip implanted P388 Leukemia in mice after administration of compound at 23.5 mg/kg; assay type: functional, Mus musculus; details: route intraperitoneal; outline: as §5
[10] = test system: P388; test: Change in tumor cell population in ip implanted P388 Leukemia in mice after administration of compound at 47 mg/kg; assay type: functional, Mus musculus; details: route intraperitoneal
Outline: (§6)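 P388 leukemia: ascitic fluid with ca. 5.2×10^6 cells inoculated ip into Portage-CD₂F₁ female mice. Drug given ip on days 1-5, starting 24 h after inoculation, dosed by average body weight. Vehicle was saline plus Tween 80, as a solution or suspension. KE = net log change in viable tumor cells from start to end of treatment.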

[11] = Percent increase in life span of dying mice tested in vivo at 188 mg/kg against ip implanted LOX amelanotic melanoma in mice (60-day survivors); assay type: functional; details: Mus musculus, 1440 h, route intraperitoneal
Outline: (§7)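 Female CD2F1 mice implanted ip with ascitic fluid carrying ca. 1.7×10^6 LOX amelanotic melanoma cells. Drug given ip on days 1, 5 and 9, starting 24 h after implant, dosed by exact body weight; solutions or suspensions made fresh daily. %ILS is from the median day of death of dying mice versus controls, excluding 60-day survivors.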

[12] = Change in tumor cell population in ip implanted LOX amelanotic melanoma in mice after administration of compound at 23.5 mg/kg; assay type: functional, Mus musculus; details: route intraperitoneal; outline: as §4
[13] = test system: P388; test: Percent increase in life span of dying mice tested in vivo at 94 mg/kg against ip implanted P388 Leukemia in mice; assay type: functional; details: Mus musculus, route intraperitoneal
Outline: (§8)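 Portage-CD2F1 female mice were inoculated ip with ascitic fluid containing ca. 5.2×10^6 P388 leukemia cells. Drug was given ip daily on days 1-5, starting 24 h after inoculation, and dosed by average body weight. %ILS was calculated from the median day of death of dying mice versus controls.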

[14] = test system: HT-29; test: Concentration required to inhibit tumor growth in HT29, human colon adenocarcinoma cell line; assay type: functional, cell-based; details: Homo sapiens, HT-29; outline: as §3
[15] = test system: L1210 (Mus musculus); test: Concentration required to inhibit tumor growth in L1210, murine lymphocytic leukemia cell line
[16] = test system: P388; test: Change in tumor cell population in ip implanted P388 Leukemia in mice after administration of compound at 94 mg/kg; assay type: functional, Mus musculus; details: route intraperitoneal; outline: as §6
[17] = Percent increase in life span of dying mice tested in vivo at 47 mg/kg against ip implanted LOX amelanotic melanoma in mice (60-day survivors); assay type: functional; details: Mus musculus, 1440 h, route intraperitoneal; outline: as §7
[18] = Change in tumor cell population in ip implanted LOX amelanotic melanoma in mice after administration of compound at 94 mg/kg; assay type: functional, Mus musculus; details: route intraperitoneal; outline: as §4
[19] = Percent increase in life span of dying mice tested in vivo at 23.5 mg/kg against ip implanted LOX amelanotic melanoma in mice (60-day survivors); assay type: functional; details: Mus musculus, 1440 h, route intraperitoneal; outline: as §7
[20] = test system: P388; test: Percent increase in life span of dying mice tested in vivo at 47 mg/kg against ip implanted P388 Leukemia in mice; assay type: functional; details: Mus musculus, route intraperitoneal; outline: as §1
[21] = Change in tumor cell population in ip implanted LOX amelanotic melanoma in mice after administration of compound at 188 mg/kg; assay type: functional, Mus musculus; details: route intraperitoneal; outline: as §4
[22] = test system: P388; test: Percent increase in life span of dying mice tested in vivo at 91 mg/kg against ip implanted P388 Leukemia in mice; assay type: functional; details: Mus musculus, route intraperitoneal; outline: as §8
[23] = test system: P388; test: Change in tumor cell population in ip implanted P388 Leukemia in mice after administration of compound at 45.5 mg/kg; assay type: functional, Mus musculus; details: route intraperitoneal; outline: as §6
[24] = test system: P388; test: Change in tumor cell population in ip implanted P388 Leukemia in mice after administration of compound at 91 mg/kg; assay type: functional, Mus musculus; details: route intraperitoneal; outline: as §6
[25] = Change in tumor cell population in ip implanted LOX amelanotic melanoma in mice after administration of compound at 22.75 mg/kg; assay type: functional, Mus musculus; details: route intraperitoneal; outline: as §4
[26] = test system: P388; test: Percent increase in life span of dying mice tested in vivo at 22.8 mg/kg against ip implanted P388 Leukemia in mice; assay type: functional; details: Mus musculus, route intraperitoneal; outline: as §1
[27] = Percent increase in life span of dying mice tested in vivo at 22.75 mg/kg against ip implanted LOX amelanotic melanoma in mice (60-day survivors); assay type: functional; details: Mus musculus, 1440 h, route intraperitoneal; outline: as §7
[28] = Percent increase in life span of dying mice tested in vivo at 91 mg/kg against ip implanted LOX amelanotic melanoma in mice (60-day survivors); assay type: functional; details: Mus musculus, 1440 h, route intraperitoneal; outline: as §2
[29] = Change in tumor cell population in ip implanted LOX amelanotic melanoma in mice after administration of compound at 91 mg/kg; assay type: functional, Mus musculus; details: route intraperitoneal; outline: as §4
[30] = Change in tumor cell population in ip implanted LOX amelanotic melanoma in mice after administration of compound at 45.5 mg/kg; assay type: functional, Mus musculus; details: route intraperitoneal; outline: as §4
[31] = Percent increase in life span of dying mice tested in vivo at 45.5 mg/kg against ip implanted LOX amelanotic melanoma in mice (60-day survivors); assay type: functional; details: Mus musculus, 1440 h, route intraperitoneal; outline: as §7
[32] = Percent increase in life span of dying mice tested in vivo at 182 mg/kg against ip implanted LOX amelanotic melanoma in mice (60-day survivors); assay type: functional; details: Mus musculus, 1440 h, route intraperitoneal; outline: as §7
[33] = Change in tumor cell population in ip implanted LOX amelanotic melanoma in mice after administration of compound at 182 mg/kg; assay type: functional, Mus musculus; details: route intraperitoneal; outline: as §4
[34] = test system: P388; test: Percent increase in life span of dying mice tested in vivo at 45.5 mg/kg against ip implanted P388 Leukemia in mice; assay type: functional; details: Mus musculus, route intraperitoneal; outline: as §1
[35] = test system: P388; test: Change in tumor cell population in ip implanted P388 Leukemia in mice after administration of compound at 22.8 mg/kg; assay type: functional, Mus musculus; details: route intraperitoneal; outline: as §5
[36] = test system: P388; test: Change in tumor cell population in ip implanted P388 Leukemia in mice after administration of compound at 11.4 mg/kg; assay type: functional, Mus musculus; details: route intraperitoneal; outline: as §5
[37] = test system: P388; test: Percent increase in life span of dying mice tested in vivo at 11.4 mg/kg against ip implanted P388 Leukemia in mice; assay type: functional; details: Mus musculus, route intraperitoneal; outline: as §1

CCCSc1nc(COC(=O)NC)c(COC(=O)NC)n1C
ILS at 23.5 mg/kg [1]: 40% | IC50 [2]: 115 µM | ILS at 94 mg/kg [3]: 22% | IC50 [4]: 190 µM | ILS at 11.8 mg/kg [5]: 40% | KE [6]: 0.7 | IC50 [7]: 147 µM | KE [8]: -0.1 | KE [9]: -0.1 | KE [10]: -1.5 | ILS at 188 mg/kg [11]: 76% | KE [12]: 1.3 | ILS at 94 mg/kg [13]: 84% | IC50 [14]: 108 µM | IC50 [15]: 18 µM | KE [16]: -3.3 | ILS at 47 mg/kg [17]: 24% | KE [18]: 0.6 | ILS at 23.5 mg/kg [19]: 13% | ILS at 47 mg/kg [20]: 59% | KE [21]: -1.6

CNC(=O)OCc1nc2n(c1COC(=O)NC)CCCS2
IC50 [2]: > 650 µM | IC50 [4]: > 1000 µM | IC50 [7]: > 1000 µM | IC50 [14]: > 1000 µM | IC50 [15]: > 100 µM

CNC(=O)OCc1nc([S+](C)[O-])n(C)c1COC(=O)NC (configuration not stated)
ILS at 91 mg/kg [22]: 17% | KE [23]: 0.9 | KE [24]: 1.3 | KE [25]: 2 | ILS at 22.8 mg/kg [26]: 10% | ILS at 22.75 mg/kg [27]: -7% | ILS at 91 mg/kg [28]: -8% | KE [29]: 2 | KE [30]: 2 | ILS at 45.5 mg/kg [31]: -8% | ILS at 182 mg/kg [32]: 2% | KE [33]: 1.8 | ILS at 45.5 mg/kg [34]: 27% | KE [35]: 1.4 | KE [36]: 1.4 | ILS at 11.4 mg/kg [37]: 10%

From ChEMBL document CHEMBL1126902, “Synthesis, chemical reactivity, and antitumor evaluation of congeners of carmethizole hydrochloride, an experimental "acylated vinylogous carbinolamine" tumor inhibitor” (J Med Chem, 1993)
